According to ChEMBL document CHEMBL1155544, “Syntheses and structure-activity relationship (SAR) studies of 2,5-diazabicyclo[2.2.1]heptanes as novel alpha7 neuronal nicotinic receptor (NNR) ligands” (Bioorg Med Chem Lett, 2010):

Assay: Metabolic stability in human liver microsome assessed as compound remaining after 30 mins
Format: ADME
Conditions: liver microsomes, read-out: Stability
Method in brief: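 Human liver microsomes, 30 min incubation; read-out is percent of parent compound remaining.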

With `CN1C[C@@H]2C[C@H]1CN2c1ccc(-c2ccc3[nH]ccc3c2)nn1` the remaining at 0.5 h was 97%.
